Data as given in paper PMC12166265 (Clinical Pharmacology and Therapeutics, 2025).
Read-outs that look alike come from different tables or passages of the source.

Columns and labels:
BCRP = details: 14 healthy males, BMS-986371; cited from earlier work
ABCG2 p.Q141K variant = assay type: in vivo, human; details: two p.Q141K (CA) vs nine REF (CC) individuals; T = 0 h
Method in brief: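 Open-label fixed-sequence crossover in 11 healthy non-smoking adults aged 18–64. Single oral rosuvastatin 10 mg given after an overnight fast, with fasting continued 4 h. Heparinised venous plasma was stored at −70°C and analysed by LC–MS. ABCG2 c.421C>A was genotyped blind by PCR and Sanger sequencing. Nine CC and two CA subjects were compared at T = 0 h and by noncompartmental PK, using log-transformed geometric means and unpaired t-tests.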

[1] = assay type: in vivo, human; details: for Effect of eltrombopag administration on plasma concentrations (in words): eltrombopag 75 mg daily for 5 days; for AUC0−24, geometric mean ratio (90% CI) of rosuvastatin + eltrombopag arm to rosuvastatin alone arm / C0, geometric mean ratio (90% CI) of rosuvastatin + eltrombopag arm to rosuvastatin alone arm / Cmax, geometric mean ratio (90% CI) of rosuvastatin + eltrombopag arm to rosuvastatin alone arm: in vivo
[2] = both, human, plasma, oral, 10 mg
[3] = rosuvastatin + eltrombopag arm, geometric mean (90% CI)
[4] = rosuvastatin alone arm, geometric mean (90% CI)

Effect of eltrombopag administration on plasma concentrations (in words) [1]	AUC0−24, geometric mean ratio (90% CI) of rosuvastatin + eltrombopag arm to rosuvastatin alone arm ([1]; human)	C0, geometric mean ratio (90% CI) of rosuvastatin + eltrombopag arm to rosuvastatin alone arm ([1]; human)	Cmax, geometric mean ratio (90% CI) of rosuvastatin + eltrombopag arm to rosuvastatin alone arm ([1]; human)	AUC0−24 [1, 3]	C0 [1, 3]	Cmax [1, 3]	AUC0−24 [1, 4]	C0 [1, 4]	Cmax [1, 4]	Molecule	also measured
did not lead to corresponding increases										Cc1cc2nc3c(=O)[nH]c(=O)nc-3n(C[C@H](O)[C@H](O)[C@H](O)CO)c2cc1C [Riboflavin]	Increase in riboflavin AUC0−4 (BCRP): 1.25 fold; Increase in riboflavin AUC0−24 (BCRP): 1.14 fold; Increase in riboflavin Cmax (BCRP): 1.11 fold; Baseline concentrations, heterozygous p.Q141K vs homozygous reference allele (ABCG2 p.Q141K variant): no association; C0 at 0 h ([1]; both, human, plasma, oral): 2.79 ng/mL; Cmax ([1]; both, human, plasma, oral): 3.61 ng/mL; AUC [1, 2]: 11.7 ng·h/mL; C0 at 0 h [1, 2]: 2.72 ng/mL; Cmax [1, 2]: 4.16 ng/mL; AUC(0-t) ([1]; both, human, plasma, oral, 10 mg, AUC0−4, rosuvastatin alone arm, geometric mean (90% CI)): 10.6 ng·h/mL; AUC(0-t) ([1]; both, human, plasma, oral, 10 mg, AUC0−24, rosuvastatin alone arm, geometric mean (90% CI)): 65.9 ng·h/mL; AUC(0-t) ([1]; both, human, plasma, oral, 10 mg, mean riboflavin AUC0−4, fasted state, rosuvastatin alone arm): 10.6 ng·h/mL; AUC(0-t) ([1]; both, human, plasma, oral, AUC0−4, rosuvastatin + eltrombopag arm, geometric mean (90% CI)): 10.2 ng·h/mL; AUC(0-t) ([1]; both, human, plasma, oral, AUC0−24, rosuvastatin + eltrombopag arm, geometric mean (90% CI)): 65.6 ng·h/mL; AUC(0-t) ([1]; both, human, plasma, oral, mean riboflavin AUC0−4, fasted state, in the presence of eltrombopag): 9.7 ng·h/mL
no effect	0.93 (0.80–1.08); P = 0.44	0.75 (0.64–0.88); P = 0.01	0.83 (0.70–0.98); P = 0.08	1.70 (1.46–1.99) nM*h	0.09 nM	0.11 nM	1.83 (1.60–2.09) nM*h	0.12 nM	0.13 nM	Coproporphyrin-III [CP‐III]	
no effect	0.96 (0.88–1.04); P = 0.50	0.90 (0.83–0.98); P = 0.05	0.95 (0.88–1.03); P = 0.33	16.2 (14.2–18.4) nM*h	0.74 nM	0.89 nM	16.9 (15.3–18.6) nM*h	0.81 nM	0.93 nM	Coproporphyrin-I [CP‐I]	
